The term MIC denotes the lowest concentration that inhibits growth of the organism. High values mean weaker potency, low ones greater potency. In general, IC50 refers to the midpoint of a concentration-inhibition curve. The inhibition is how much of the control response was suppressed.

The subject of experiment [1] is Pseudomonas aeruginosa. The experiment can be described thus: Antimicrobial activity against Pseudomonas aeruginosa ATCC 27953 after 24 hrs by agar well diffusion method. Format: functional. In outline:
(§1)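 Agar well diffusion. Inocula of 100 µL: bacteria 1 × 10^8 CFU/mL on nutrient agar, yeast 1 × 10^6 CFU/mL on Sabouraud dextrose agar, fungi 1 × 10^4 spore/mL on potato dextrose agar. 10 mm wells received 100 µL of compound at 100 mg/mL in DMSO. Bacteria incubated 24 h at 37 °C, fungi 48 h at 28 °C. Controls were DMSO, ciprofloxacin 50 µg/mL and ketoconazole 50 µg/mL. Inhibition zone diameter in mm, scored N.A. to ++++, average of triplicates.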

The subject of experiment [2] is Klebsiella pneumoniae. The experiment can be described thus: Antimicrobial activity against Klebsiella pneumoniae ATCC 13883 after 24 hrs by agar well diffusion method. The experiment is classed as functional. In a few lines: as §1
In experiment [3] the test system is Staphylococcus aureus. The experiment can be described thus: Antimicrobial activity against Staphylococcus aureus ATCC 29213 after 24 hrs by two fold serial dilution technique. Format: functional. To be noted: ATCC 29213, 24 h. In a few lines:
(§2)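 Tested only compounds giving inhibition zones ≥ 16 mm, by two-fold serial dilution in nutrient broth. Final concentrations were […], 175, 87.5, 43.8 and 21.9 µg/mL. Each 5 mL tube received 0.1 mL inoculum of about 1 × 10^8 CFU/mL and was incubated 24 h at 37 °C. MIC was the lowest concentration with no growth.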

Experiment [4] concerns Priestia megaterium. The experiment can be described thus: Antimicrobial activity against Bacillus megaterium ATCC 9885 after 24 hrs by agar well diffusion method. The experiment is classed as functional. In a few lines:
as §1

Experiment [5] concerns Bacillus subtilis. As to the kind of experiment: Antimicrobial activity against Bacillus subtilis ATCC 6633 after 24 hrs by two fold serial dilution technique. Format: functional. Particulars: ATCC 6633, 24 h. In outline: as §2
Experiment [6] is described as follows: Antioxidant activity in rat erythrocytes assessed as inhibition of peroxyl radicals-induced hemolysis at 2 mM after 2 hrs. Format: functional. To be noted: Erythrocyte, read-out: INH. In a few lines: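 Rat blood from cardiac puncture, heparinized. Erythrocytes were washed three times in 0.15 M NaCl. A 10% suspension in PBS pH 7.4 was mixed with an equal volume of 200 mM AAPH in PBS containing sample, then shaken at 37 °C for 2 h. Mixture diluted with 8 volumes of PBS and centrifuged; supernatant A540 compared with a water-lysed sample for complete hemolysis. L-ascorbic acid was the positive control. Mean ± SD.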

Experiment [7] is described as follows: Cytotoxicity against mouse EAC cells assessed as cell viability using trypan blue staining after 2 hrs by hemocytometer analysis. Format: functional, cell-based. Particulars: Ehrlich.
Experiment [8] relates to Escherichia coli. As to the kind of experiment: Antimicrobial activity against Escherichia coli ATCC 25922 after 24 hrs by agar well diffusion method. The experiment is classed as functional. In a few lines:
as §1

Experiment [9] in a line: Antioxidant activity assessed as ABTS radical scavenging activity at 2 mM. The experiment is classed as functional. In outline:
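ABTS (60 µM, 2 mL) was oxidized with MnO2 (25 mg/mL, 3 mL) in 0.1 M phosphate buffer pH 7, then centrifuged and filtered, with A734 adjusted to about 0.5. 50 µL of 2 mM compound in MeOH/phosphate buffer (1:1) was added. Colour loss expressed as % inhibition. L-ascorbic acid was the standard; blank and negative controls used MeOH/buffer.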

Another experiment has as its system Aspergillus niger. As to the kind of experiment: Antimicrobial activity against Aspergillus niger after 48 hrs by agar well diffusion method. The experiment is classed as functional. In outline:
as §1
For orientation: Agar diffusion results depend on both activity and mobility in agar.

The test system of experiment [10] is Bacillus subtilis. As to the kind of experiment: Antimicrobial activity against Bacillus subtilis ATCC 6633 after 24 hrs by agar well diffusion method. The experiment is classed as functional. In a few lines:
as §1

Another experiment has as its system Candida albicans. The experiment can be described thus: Antimicrobial activity against Candida albicans NRRL Y-477 after 48 hrs by agar well diffusion method. Format: functional. In a few lines:
as §1

The test system of experiment [11] is Staphylococcus aureus. The experiment can be described thus: Antimicrobial activity against Staphylococcus aureus ATCC 29213 after 24 hrs by agar well diffusion method. The experiment is classed as functional. In a few lines: as §1
The subject of experiment [12] is Klebsiella pneumoniae. As to the kind of experiment: Antimicrobial activity against Klebsiella pneumoniae ATCC 13883 after 24 hrs by two fold serial dilution technique. Format: functional. To be noted: ATCC 13883, 24 h. In outline:
as §2

Experiment [13] deals with Pseudomonas aeruginosa. As to the kind of experiment: Antimicrobial activity against Pseudomonas aeruginosa ATCC 27953 after 24 hrs by two fold serial dilution technique. Format: functional. To be noted: ATCC 27953, 24 h. In a few lines:
as §2

In experiment [14] the test system is Priestia megaterium. As to the kind of experiment: Antimicrobial activity against Bacillus megaterium ATCC 9885 after 24 hrs by two fold serial dilution technique. The experiment is classed as functional. To be noted: ATCC 9885, 24 h. In outline: as §2
For experiment [15], the system named is Escherichia coli. As to the kind of experiment: Antimicrobial activity against Escherichia coli ATCC 25922 after 24 hrs by two fold serial dilution technique. The experiment is classed as functional. Particulars: ATCC 25922, 24 h. In outline:
as §2

Structures are written as SMILES. ≈ marks a conversion by molar mass, not a printed value.

For `C/C(=N\N=C1\N=C(c2ccccc2)CS1)c1nc(-c2ccccc2)[nH]c1C`, the “diameter of the inhibition zone (DIZ)” value in the experiment with Pseudomonas aeruginosa [1] is given as 10 mm; in the experiment with Klebsiella pneumoniae [2], 10 mm; in the experiment with Priestia megaterium [4], “<=4 mm”; in the experiment with Escherichia coli [8], 10 mm; in the experiment on Aspergillus niger, “<=4 mm”; in the experiment with Bacillus subtilis [10] it was 16 mm. In addition, the “diameter of the inhibition zone (DIZ)” value is recorded as “<=4 mm” with Candida albicans and 16 mm in the experiment on Staphylococcus aureus [11]. In addition, the MIC in the experiment on Staphylococcus aureus [3] is 29.1 mg/L (≈ 77.9 µM); against Bacillus subtilis [5] it was 43.8 mg/L (≈ 117 µM). Further, the percent hemolysis at 2000 µM in [6] was 2.75%. Further, the concentration for half-maximal inhibition (IC50) in experiment [7] came to 19.5 mg/L (≈ 52.2 µM). The inhibition in experiment [9] amounted to 79.3%.
Turning to `O=C(O)c1cn(C2CC2)c2cc(N3CCNCC3)c(F)cc2c1=O` [CIPROFLOXACIN], the MIC with Klebsiella pneumoniae [12] amounted to 10.9 mg/L (≈ 32.9 µM); against Staphylococcus aureus [3] it was 21.9 mg/L (≈ 66.1 µM); against Bacillus subtilis [5], 10.9 mg/L (≈ 32.9 µM); in the experiment with Pseudomonas aeruginosa [13], 10.9 mg/L (≈ 32.9 µM); against Priestia megaterium [14] it was 21.9 mg/L (≈ 66.1 µM); against Escherichia coli [15], 21.9 mg/L (≈ 66.1 µM). In addition, the “diameter of the inhibition zone (DIZ)” value in the experiment on Pseudomonas aeruginosa [1] was “>=21 mm”; with Klebsiella pneumoniae [2] it was “>=21 mm”; in the experiment on Priestia megaterium [4], 16 mm; in the experiment on Escherichia coli [8], 16 mm; with Aspergillus niger, “<=4 mm”; in the experiment on Bacillus subtilis [10] it was “>=21 mm”. In addition, the results for the “diameter of the inhibition zone (DIZ)” value with Candida albicans and in the experiment with Staphylococcus aureus [11] were “<=4 mm” and 16 mm, respectively.
As to `C/C(=N\NC(=O)/C(C#N)=C\c1ccc(F)cc1)c1nc(-c2ccccc2)[nH]c1C`, the “diameter of the inhibition zone (DIZ)” value was 16 mm with Pseudomonas aeruginosa [1]; 10 mm with Klebsiella pneumoniae [2]; “>=21 mm” in the experiment with Priestia megaterium [4]; 16 mm in the experiment with Escherichia coli [8]; “<=4 mm” in the experiment with Aspergillus niger; 16 mm with Bacillus subtilis [10]. For the same compound, the “diameter of the inhibition zone (DIZ)” value with Candida albicans was “<=4 mm”; in the experiment with Staphylococcus aureus [11] it was “>=21 mm”. Also, the MIC against Staphylococcus aureus [3] came to 21.9 mg/L (≈ 56.5 µM); in the experiment with Bacillus subtilis [5], 43.8 mg/L (≈ 113 µM); with Pseudomonas aeruginosa [13], 21.9 mg/L (≈ 56.5 µM); in the experiment on Priestia megaterium [14], 21.9 mg/L (≈ 56.5 µM); in the experiment with Escherichia coli [15], 21.9 mg/L (≈ 56.5 µM). For the same compound, in experiment [6], the percent hemolysis at 2000 µM worked out at 0.86%. The IC50 in [7] was determined as 85.2 mg/L (≈ 220 µM). Moreover, the inhibition in [9] is 68.6%.
Turning to `C/C(=N\N=C1\NC(=O)CS1)c1nc(-c2ccccc2)[nH]c1C`, the results for the MIC with Klebsiella pneumoniae [12], against Staphylococcus aureus [3] and against Bacillus subtilis [5] were 21.9 mg/L (≈ 69.9 µM), 43.8 mg/L (≈ 140 µM) and 43.8 mg/L (≈ 140 µM), respectively. The “diameter of the inhibition zone (DIZ)” value in the experiment with Pseudomonas aeruginosa [1] was “<=4 mm”; with Klebsiella pneumoniae [2], 16 mm; in the experiment with Priestia megaterium [4], “<=4 mm”; in the experiment on Escherichia coli [8], “<=4 mm”; with Aspergillus niger it was “<=4 mm”; in the experiment on Bacillus subtilis [10] it was 16 mm. Moreover, the entries for the “diameter of the inhibition zone (DIZ)” value in the experiment on Candida albicans and in the experiment with Staphylococcus aureus [11] were “<=4 mm” and 16 mm, respectively.
Consider `C/C(=N\NC(N)=S)c1nc(-c2ccccc2)[nH]c1C`, for which the “diameter of the inhibition zone (DIZ)” value was “<=4 mm” in the experiment on Pseudomonas aeruginosa [1]; 10 mm in the experiment on Klebsiella pneumoniae [2]; 10 mm with Priestia megaterium [4]; “<=4 mm” in the experiment on Escherichia coli [8]; “<=4 mm” with Aspergillus niger; 16 mm with Bacillus subtilis [10]. The entries for the “diameter of the inhibition zone (DIZ)” value in the experiment with Candida albicans and in the experiment with Staphylococcus aureus [11] were “<=4 mm” and 5 mm, respectively. In addition, in the experiment with Bacillus subtilis [5], inhibition of growth (MIC) required 87.5 mg/L (≈ 320 µM). Further, the percent hemolysis at 2000 µM in experiment [6] was found to be 2.45%. Moreover, the IC50 in [7] was found to be 4.18 mg/L (≈ 15.3 µM). Besides, in experiment [9], the inhibition was determined as 60.2%.
Take `C/C(=N\N=C1\NC(=O)/C(=C/c2cn(-c3ccccc3)nc2-c2cc3ccccc3o2)S1)c1nc(-c2ccccc2)[nH]c1C`: the “diameter of the inhibition zone (DIZ)” value with Pseudomonas aeruginosa [1], with Klebsiella pneumoniae [2], with Priestia megaterium [4], in the experiment with Escherichia coli [8], with Aspergillus niger and with Bacillus subtilis [10] was “<=4 mm” each time. Also, the “diameter of the inhibition zone (DIZ)” value with Candida albicans and in the experiment with Staphylococcus aureus [11] was “<=4 mm” each time. In experiment [6], the percent hemolysis at 2000 µM came to 1.5%. Besides, in [7], the IC50 stood at 125 mg/L (≈ 215 µM). In experiment [9], the inhibition amounted to 35.9%.
